Measurements collected from several papers.
Each line is one published result; the experiments were not run side by side.
Target: Mitogen-activated protein kinase kinase kinase kinase 2 (MAP4K2, Homo sapiens, UniProt Q12851)
Residues used in one study (Q12851 1-820): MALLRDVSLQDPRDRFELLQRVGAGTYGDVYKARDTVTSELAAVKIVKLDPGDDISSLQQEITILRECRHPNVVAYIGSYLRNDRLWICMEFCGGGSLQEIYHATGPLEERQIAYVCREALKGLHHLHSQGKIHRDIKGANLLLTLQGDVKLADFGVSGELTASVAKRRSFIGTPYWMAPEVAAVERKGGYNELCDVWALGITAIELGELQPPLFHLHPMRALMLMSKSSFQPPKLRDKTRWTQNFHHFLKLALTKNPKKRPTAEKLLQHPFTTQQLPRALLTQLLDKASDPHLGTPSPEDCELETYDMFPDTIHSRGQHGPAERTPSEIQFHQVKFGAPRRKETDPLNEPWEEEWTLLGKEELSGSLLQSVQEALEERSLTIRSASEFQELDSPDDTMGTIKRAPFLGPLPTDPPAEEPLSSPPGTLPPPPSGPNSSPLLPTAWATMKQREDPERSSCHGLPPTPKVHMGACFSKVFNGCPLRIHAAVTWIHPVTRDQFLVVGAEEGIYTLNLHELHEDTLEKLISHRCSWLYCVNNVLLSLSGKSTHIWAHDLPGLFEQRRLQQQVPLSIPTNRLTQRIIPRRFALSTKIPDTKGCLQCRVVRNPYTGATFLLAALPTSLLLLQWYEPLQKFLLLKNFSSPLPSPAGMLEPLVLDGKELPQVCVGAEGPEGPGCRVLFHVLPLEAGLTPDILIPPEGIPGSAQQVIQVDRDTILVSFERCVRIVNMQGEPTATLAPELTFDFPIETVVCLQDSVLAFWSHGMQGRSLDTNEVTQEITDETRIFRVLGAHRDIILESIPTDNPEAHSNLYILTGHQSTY

| Structure (SMILES) | test | conditions | quantity | result |
| --- | --- | --- | --- | --- |
| N#CCCc1ccc2c(c1)-c1[nH]c3ccc([N+](=O)[O-])cc3c1CC(=O)N2 | cell-free assay | 0.5 µM | remaining signal | 14% |
| CC(C)(C)c1nc2c(s1)c1nc(N)ncc1c1ccc(NS(=O)(=O)c3c(F)cccc3F)c(F)c12 | enzyme activity, inhibitor, radiometric | 1 µM | remaining activity | 114% |
| COc1cc(Nc2c(C#N)cnc3cc(OCCCN4CCN(C)CC4)c(OC)cc23)c(Cl)cc1Cl | cell-free assay | 0.5 µM | remaining signal | 3.16% |
| CC(C)(O)[C@H]1CC[C@H](Nc2ccc3ncc(-c4cccc(C(F)(F)F)c4)n3n2)CC1 | enzyme activity, inhibitor | 1 µM | remaining activity | 94.6% |
| Cc1ccc(Nc2nccc(N(C)c3ccc4c(C)n(C)nc4c3)n2)cc1S(N)(=O)=O | enzyme activity, inhibitor | 0.3 µM | inhibition | 16% |
| O=C(O)[C@H]1[C@H](Cn2nnc3ccccc3c2=O)CC[C@@H]1C(=O)c1ccc(OCCC2CCOCC2)cc1 | cell-free assay, competition with immobilised ligand | 1 µM | remaining binding | 100% |
| COc1cc(/C=C/C(=O)CC(=O)/C=C/c2ccc(O)c(OC)c2)ccc1O | enzyme activity, inhibitor | 1 µM | activity vs control | 103% |
| CCN(CC)c1ccc(C2=NNC(=O)CC2C)cc1[N+](=O)[O-] (centres unmarked) | enzyme activity, inhibitor | 10 µM | remaining activity | 97% |
| CCCOc1ccc(OC)c(F)c1C(=O)c1ccc(C(=O)N[C@@H]2CNC[C@H]2NC(=O)c2ccc3[nH]ncc3c2)cc1 | enzyme activity, inhibitor | 10 µM | remaining activity | 61% |
| FC(F)(F)Oc1cccc(-c2cnc3ccc(-c4ccncc4)nn23)c1 | enzyme activity, inhibitor, radiometric | 5 µM | activity vs control | 33% |
| O=C1NC(c2ccccn2)Sc2ccccc21 (centres unmarked) | cell-free assay, competition with immobilised ligand | 1 µM | remaining binding | 83% |
| FC(F)c1nc2ccccc2n1-c1nc(N2CCOCC2)nc(N2CCOCC2)n1 | enzyme activity, inhibitor | 10 µM | remaining activity | 104% |
| COc1cc2ncnc(Nc3ccc(Oc4ccccc4)cc3C)c2cc1OC | enzyme activity, inhibitor | 1 µM | inhibition | 2% |
| Cc1cc(NC(=O)c2cccc(S(F)(F)(F)(F)F)c2)cc(-n2ccn3nc(-c4cccnc4)cc23)c1 | cell-free assay, competition with immobilised ligand | 1 µM | remaining binding | 100% |
| Cc1cnc(NC2CCOCC2)nc1-n1cnc(C(=O)NC(CN)c2cc(F)cc(Cl)c2)c1 (centres unmarked) | enzyme activity, inhibitor, radiometric | 1 µM | remaining activity | 100% |
| O=C(Nc1cccnn1)N1CCC(=Cc2cccc(Oc3ccc(C(F)(F)F)cn3)c2)CC1 | cell-free assay, competition with immobilised ligand | 1 µM | remaining binding | 100% |
| O=C(Nc1cnn(-c2csc(C(=O)NC3COC3)c2)c1)Nc1c(F)cccc1Cl | enzyme activity, inhibitor | 5 µM | remaining activity | 95.3% |
| COc1ccc2c(O[C@@H]3C[C@H]4C(=O)N[C@]5(C(=O)O)CC5/C=C\CCCCC[C@H](NC(=O)OC5CCCC5)C(=O)N4C3)cc(-c3csc(NC(=O)C(C)C)n3)nc2c1C (some centres unmarked) | cell-free assay, competition with immobilised ligand | 1 µM | remaining binding | 100% |
| CNC(=O)c1cc(Oc2ccc(NC(=O)Nc3ccc(Cl)c(C(F)(F)F)c3)cc2)ccn1 | enzyme activity, inhibitor | 10 µM | inhibition | 46% |
| CC(=O)N1CCC(c2ccc(C(=O)NC(=N)N)cc2C(F)(F)F)CC1 | cell-free assay, competition with immobilised ligand | 1 µM | remaining binding | 100% |
| COc1cc(Nc2cnc(C#N)c(O[C@H](C)CN(C)C)n2)ncc1-c1cnn(C)c1 | enzyme activity, inhibitor, radiometric | 1 µM | remaining activity | 102% |
| CCN(CC)CCNC(=O)c1c(C)[nH]c(/C=C2\C(=O)Nc3ccc(F)cc32)c1C | enzyme activity, inhibitor | 10 µM | inhibition | 92% |
| c1ccc(N2CCN(Cc3nc4ccccc4[nH]3)CC2)nc1 | binding, competition with immobilised ligand | 1 µM | remaining binding | 100% |
| Oc1cccc(-c2nc(N3CCOCC3)c3oc4ncccc4c3n2)c1 | enzyme activity, inhibitor | 10 µM | remaining activity | 91% |
| O=c1nc(-c2ccccn2)sc2ccccc12 | binding, competition with immobilised ligand | 1 µM | remaining binding | 100% |
| O=C1NC(=O)c2cc(Nc3ccc(F)cc3)c(Nc3ccc(F)cc3)cc21 | cell-free assay | 0.5 µM | remaining signal | 98.2% |
